ChEMBL document CHEMBL4311956, “A Qualified Success: Discovery of a New Series of ATAD2 Bromodomain Inhibitors with a Novel Binding Mode Using High-Throughput Screening and Hit Qualification” (J Med Chem, 2019)

Key:
[1] = molecular target: Bromodomain-containing protein 7 (Homo sapiens, UniProt Q9NPI1); test: Inhibition of BRD7 (unknown origin) by TR-FRET assay
[2] = molecular target: Bromodomain testis-specific protein (Homo sapiens, UniProt Q58F21, Y66A); test: Displacement of Alexa Fluor 647 labelled ligand from His6/FLAG-tagged TEV fused BRDT BD2(1 to 397 residues)/[…] mutant (unknown origin) after 30 mins by TR-FRET assay
Outline: (§1)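 BET selectivity by TR-FRET fluoroligand displacement. Uses tandem BET bromodomain constructs carrying a mutation in the non-assayed bromodomain.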

[3] = molecular target: Bromodomain-containing protein 4 (Homo sapiens, UniProt O60885, Y97A); test: Displacement of Alexa Fluor 647 labelled ligand from His6-tagged BRD4 BD2 (1 to 477 residues)/BD1 Y97A mutant (unknown origin) after 30 mins by TR-FRET assay; outline: as §1
Homo sapiens [4] = organism: Homo sapiens; test: (§2) Selectivity ratio, ratio of inhibition of CECR2 (unknown origin) to displacement of SGRG-K(Ac)-GG-K(Ac)-GLG-K(Ac)-GGAKRHRKV-biotin) from His6/FLAG-tagged TEV fused ATAD2 bromodomain (981 to 1121 residues) expressed in Escherichia coli BL21(DE3) cells
Homo sapiens [5] = organism: Homo sapiens; test: as §2, with “displacement” for “inhibition”, “Alexa Fluor 647 labelled ligand from His6-tagged BRD4 BD1 (1 to 477 residues)/BD2 Y390A mutant” for “CECR2”
[6] = molecular target: T1, ATPase family AAA domain-containing protein 2 (Homo sapiens, UniProt Q6PL18); test: Displacement of SGRG-K(Ac)-GG-K(Ac)-GLG-K(Ac)-GGAKRHRKV-biotin) from His6/FLAG-tagged TEV fused ATAD2 bromodomain (981 to 1121 residues) (unknown origin) expressed in Escherichia coli BL21(DE3) cells after 30 mins by TR-FRET assay
T1 sequence (Q6PL18 whole entry): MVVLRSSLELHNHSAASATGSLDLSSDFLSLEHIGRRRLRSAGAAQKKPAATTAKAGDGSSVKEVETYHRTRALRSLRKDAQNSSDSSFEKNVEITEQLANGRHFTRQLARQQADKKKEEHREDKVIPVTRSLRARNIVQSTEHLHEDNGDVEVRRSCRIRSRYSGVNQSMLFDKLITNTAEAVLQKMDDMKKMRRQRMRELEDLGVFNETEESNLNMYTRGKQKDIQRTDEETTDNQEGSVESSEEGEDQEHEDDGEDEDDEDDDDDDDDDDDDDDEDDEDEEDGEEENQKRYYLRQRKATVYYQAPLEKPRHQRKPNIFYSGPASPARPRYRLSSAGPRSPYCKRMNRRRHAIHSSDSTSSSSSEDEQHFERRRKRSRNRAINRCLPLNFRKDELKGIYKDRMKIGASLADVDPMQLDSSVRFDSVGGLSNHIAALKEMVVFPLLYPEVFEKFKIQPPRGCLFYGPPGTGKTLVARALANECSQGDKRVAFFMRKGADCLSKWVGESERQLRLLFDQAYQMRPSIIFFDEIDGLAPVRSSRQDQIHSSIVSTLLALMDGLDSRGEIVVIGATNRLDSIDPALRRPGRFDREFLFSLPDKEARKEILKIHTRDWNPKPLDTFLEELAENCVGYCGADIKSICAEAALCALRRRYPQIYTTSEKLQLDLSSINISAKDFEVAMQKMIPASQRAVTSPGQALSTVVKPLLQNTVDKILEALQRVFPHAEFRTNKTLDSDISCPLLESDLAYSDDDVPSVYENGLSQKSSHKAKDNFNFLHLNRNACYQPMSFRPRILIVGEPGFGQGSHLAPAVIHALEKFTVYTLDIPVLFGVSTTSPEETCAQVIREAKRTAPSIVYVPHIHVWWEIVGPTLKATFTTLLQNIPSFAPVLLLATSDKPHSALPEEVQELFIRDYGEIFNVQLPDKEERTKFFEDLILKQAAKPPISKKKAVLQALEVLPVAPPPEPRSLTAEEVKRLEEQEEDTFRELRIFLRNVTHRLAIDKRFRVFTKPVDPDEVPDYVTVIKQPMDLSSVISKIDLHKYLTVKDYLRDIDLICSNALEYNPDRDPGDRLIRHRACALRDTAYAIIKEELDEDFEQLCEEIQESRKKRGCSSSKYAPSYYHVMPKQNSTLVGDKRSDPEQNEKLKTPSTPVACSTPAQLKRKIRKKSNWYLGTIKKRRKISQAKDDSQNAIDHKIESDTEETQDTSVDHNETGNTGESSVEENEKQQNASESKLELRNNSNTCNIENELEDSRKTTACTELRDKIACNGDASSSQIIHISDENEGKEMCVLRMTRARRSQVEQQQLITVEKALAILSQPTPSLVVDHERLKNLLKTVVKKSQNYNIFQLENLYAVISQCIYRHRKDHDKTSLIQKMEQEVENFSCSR

[7] = molecular target: Bromodomain-containing protein 3 (Homo sapiens, UniProt Q15059, Y73A); test: Displacement of Alexa Fluor 647 labelled ligand from His6-tagged BRD3 BD2(1 to 435 residues)/BD1 Y73A mutant (unknown origin) after 30 mins by TR-FRET assay; outline: as §1
[8] = molecular target: T1, ATPase family AAA domain-containing protein 2; test: Inhibition of ATAD2 bromodomain in human HUT78 chromatin lysate after 2 hrs by bromosphere competition binding assay
Outline: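 Bromosphere chemoproteomic assay. Measures competitive inhibition of binding of endogenous full-length ATAD2 from Hut-78 cells.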

[9] = molecular target: Bromodomain testis-specific protein (Homo sapiens, UniProt Q58F21, Y309A); test: Displacement of Alexa Fluor 647 labelled ligand from His6/FLAG-tagged TEV fused BRDT BD1(1 to 397 residues)/BD2 Y309A mutant (unknown origin) after 30 mins by TR-FRET assay; outline: as §1
[10] = molecular target: Bromodomain-containing protein 9 (Homo sapiens, UniProt Q9H8M2); test: Inhibition of BRD9 (unknown origin) by TR-FRET assay
[11] = molecular target: Bromodomain-containing protein 2 (Homo sapiens, UniProt P25440, Y113A); test: Displacement of Alexa Fluor 647 labelled ligand from His6-tagged BRD2 BD2 (1 to 473 residues)/BD1 Y113A mutant (unknown origin) after 30 mins by TR-FRET assay; outline: as §1
[12] = molecular target: Nucleosome-remodeling factor subunit BPTF (Homo sapiens, UniProt Q12830); test: Inhibition of BPTF (unknown origin) by TR-FRET assay
[13] = molecular target: Transcription initiation factor TFIID subunit 1 (Homo sapiens, UniProt P21675); test: Inhibition of TAF1 BD2 (unknown origin) by TR-FRET assay
[14] = molecular target: Bromodomain-containing protein 3 (Homo sapiens, UniProt Q15059, Y348A); test: Displacement of Alexa Fluor 647 labelled ligand from His6-tagged BRD3 BD1(1 to 435 residues)/BD2 Y348A mutant (unknown origin) after 30 mins by TR-FRET assay; outline: as §1
[15] = molecular target: Bromodomain and PHD finger-containing protein 3 (Homo sapiens, UniProt Q9ULD4); test: Inhibition of BRPF3 (unknown origin) by TR-FRET assay
Chain of Bromodomain and PHD finger-containing protein 3 (Q9ULD4 whole entry): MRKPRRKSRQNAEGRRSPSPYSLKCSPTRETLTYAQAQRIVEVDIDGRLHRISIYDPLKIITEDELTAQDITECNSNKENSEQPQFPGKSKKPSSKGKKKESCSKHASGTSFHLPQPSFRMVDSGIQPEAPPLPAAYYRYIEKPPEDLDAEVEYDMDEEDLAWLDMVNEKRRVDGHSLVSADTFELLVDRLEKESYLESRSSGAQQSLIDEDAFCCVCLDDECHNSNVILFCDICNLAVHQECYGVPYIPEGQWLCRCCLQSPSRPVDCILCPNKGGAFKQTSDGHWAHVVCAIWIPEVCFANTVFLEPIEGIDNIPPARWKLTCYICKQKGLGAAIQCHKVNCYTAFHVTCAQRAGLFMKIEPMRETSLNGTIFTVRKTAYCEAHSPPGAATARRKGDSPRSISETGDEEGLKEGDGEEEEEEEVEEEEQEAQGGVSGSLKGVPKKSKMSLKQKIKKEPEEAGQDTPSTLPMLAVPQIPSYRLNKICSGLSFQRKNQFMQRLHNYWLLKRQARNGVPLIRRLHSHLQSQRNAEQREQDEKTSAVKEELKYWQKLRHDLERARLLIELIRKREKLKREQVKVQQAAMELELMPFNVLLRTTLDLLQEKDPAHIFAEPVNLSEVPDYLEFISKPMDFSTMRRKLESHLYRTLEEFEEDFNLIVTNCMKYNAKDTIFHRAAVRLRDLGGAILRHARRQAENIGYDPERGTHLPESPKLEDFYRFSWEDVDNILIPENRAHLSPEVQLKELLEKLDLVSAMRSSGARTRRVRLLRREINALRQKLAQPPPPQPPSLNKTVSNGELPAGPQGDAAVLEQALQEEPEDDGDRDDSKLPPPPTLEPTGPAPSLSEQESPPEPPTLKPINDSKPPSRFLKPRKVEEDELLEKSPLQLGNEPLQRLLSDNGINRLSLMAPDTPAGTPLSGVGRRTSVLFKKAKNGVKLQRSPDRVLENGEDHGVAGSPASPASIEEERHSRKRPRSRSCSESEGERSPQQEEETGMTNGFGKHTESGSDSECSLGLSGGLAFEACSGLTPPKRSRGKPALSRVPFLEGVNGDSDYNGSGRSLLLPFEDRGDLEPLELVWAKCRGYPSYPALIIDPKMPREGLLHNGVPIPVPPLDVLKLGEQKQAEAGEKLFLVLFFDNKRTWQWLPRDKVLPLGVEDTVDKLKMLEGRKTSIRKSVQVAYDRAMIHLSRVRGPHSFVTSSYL

Chain of Bromodomain-containing protein 2 (P25440 whole entry Y113A, the tested form may be a part): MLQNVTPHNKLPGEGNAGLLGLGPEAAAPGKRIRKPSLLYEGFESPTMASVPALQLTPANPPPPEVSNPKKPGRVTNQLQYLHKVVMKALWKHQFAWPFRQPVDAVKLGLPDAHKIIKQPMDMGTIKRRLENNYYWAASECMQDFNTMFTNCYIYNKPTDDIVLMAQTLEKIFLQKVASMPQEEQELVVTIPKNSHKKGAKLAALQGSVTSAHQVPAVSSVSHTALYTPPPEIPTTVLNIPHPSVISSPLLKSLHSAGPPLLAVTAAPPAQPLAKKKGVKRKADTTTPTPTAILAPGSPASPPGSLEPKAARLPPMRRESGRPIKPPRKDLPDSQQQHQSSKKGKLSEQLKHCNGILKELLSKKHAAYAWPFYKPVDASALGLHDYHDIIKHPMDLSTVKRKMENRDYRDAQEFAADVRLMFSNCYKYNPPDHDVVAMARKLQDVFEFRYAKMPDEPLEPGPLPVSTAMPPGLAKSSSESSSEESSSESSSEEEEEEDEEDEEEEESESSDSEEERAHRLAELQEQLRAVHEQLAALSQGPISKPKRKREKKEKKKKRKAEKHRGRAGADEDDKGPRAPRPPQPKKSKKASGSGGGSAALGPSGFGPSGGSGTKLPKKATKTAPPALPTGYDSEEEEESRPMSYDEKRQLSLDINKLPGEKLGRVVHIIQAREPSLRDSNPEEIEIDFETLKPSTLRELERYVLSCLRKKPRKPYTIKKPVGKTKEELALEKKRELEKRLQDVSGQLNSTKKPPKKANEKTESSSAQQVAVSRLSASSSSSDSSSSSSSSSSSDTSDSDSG
Chain of Transcription initiation factor TFIID subunit 1 (P21675 whole entry, the tested form may be a part): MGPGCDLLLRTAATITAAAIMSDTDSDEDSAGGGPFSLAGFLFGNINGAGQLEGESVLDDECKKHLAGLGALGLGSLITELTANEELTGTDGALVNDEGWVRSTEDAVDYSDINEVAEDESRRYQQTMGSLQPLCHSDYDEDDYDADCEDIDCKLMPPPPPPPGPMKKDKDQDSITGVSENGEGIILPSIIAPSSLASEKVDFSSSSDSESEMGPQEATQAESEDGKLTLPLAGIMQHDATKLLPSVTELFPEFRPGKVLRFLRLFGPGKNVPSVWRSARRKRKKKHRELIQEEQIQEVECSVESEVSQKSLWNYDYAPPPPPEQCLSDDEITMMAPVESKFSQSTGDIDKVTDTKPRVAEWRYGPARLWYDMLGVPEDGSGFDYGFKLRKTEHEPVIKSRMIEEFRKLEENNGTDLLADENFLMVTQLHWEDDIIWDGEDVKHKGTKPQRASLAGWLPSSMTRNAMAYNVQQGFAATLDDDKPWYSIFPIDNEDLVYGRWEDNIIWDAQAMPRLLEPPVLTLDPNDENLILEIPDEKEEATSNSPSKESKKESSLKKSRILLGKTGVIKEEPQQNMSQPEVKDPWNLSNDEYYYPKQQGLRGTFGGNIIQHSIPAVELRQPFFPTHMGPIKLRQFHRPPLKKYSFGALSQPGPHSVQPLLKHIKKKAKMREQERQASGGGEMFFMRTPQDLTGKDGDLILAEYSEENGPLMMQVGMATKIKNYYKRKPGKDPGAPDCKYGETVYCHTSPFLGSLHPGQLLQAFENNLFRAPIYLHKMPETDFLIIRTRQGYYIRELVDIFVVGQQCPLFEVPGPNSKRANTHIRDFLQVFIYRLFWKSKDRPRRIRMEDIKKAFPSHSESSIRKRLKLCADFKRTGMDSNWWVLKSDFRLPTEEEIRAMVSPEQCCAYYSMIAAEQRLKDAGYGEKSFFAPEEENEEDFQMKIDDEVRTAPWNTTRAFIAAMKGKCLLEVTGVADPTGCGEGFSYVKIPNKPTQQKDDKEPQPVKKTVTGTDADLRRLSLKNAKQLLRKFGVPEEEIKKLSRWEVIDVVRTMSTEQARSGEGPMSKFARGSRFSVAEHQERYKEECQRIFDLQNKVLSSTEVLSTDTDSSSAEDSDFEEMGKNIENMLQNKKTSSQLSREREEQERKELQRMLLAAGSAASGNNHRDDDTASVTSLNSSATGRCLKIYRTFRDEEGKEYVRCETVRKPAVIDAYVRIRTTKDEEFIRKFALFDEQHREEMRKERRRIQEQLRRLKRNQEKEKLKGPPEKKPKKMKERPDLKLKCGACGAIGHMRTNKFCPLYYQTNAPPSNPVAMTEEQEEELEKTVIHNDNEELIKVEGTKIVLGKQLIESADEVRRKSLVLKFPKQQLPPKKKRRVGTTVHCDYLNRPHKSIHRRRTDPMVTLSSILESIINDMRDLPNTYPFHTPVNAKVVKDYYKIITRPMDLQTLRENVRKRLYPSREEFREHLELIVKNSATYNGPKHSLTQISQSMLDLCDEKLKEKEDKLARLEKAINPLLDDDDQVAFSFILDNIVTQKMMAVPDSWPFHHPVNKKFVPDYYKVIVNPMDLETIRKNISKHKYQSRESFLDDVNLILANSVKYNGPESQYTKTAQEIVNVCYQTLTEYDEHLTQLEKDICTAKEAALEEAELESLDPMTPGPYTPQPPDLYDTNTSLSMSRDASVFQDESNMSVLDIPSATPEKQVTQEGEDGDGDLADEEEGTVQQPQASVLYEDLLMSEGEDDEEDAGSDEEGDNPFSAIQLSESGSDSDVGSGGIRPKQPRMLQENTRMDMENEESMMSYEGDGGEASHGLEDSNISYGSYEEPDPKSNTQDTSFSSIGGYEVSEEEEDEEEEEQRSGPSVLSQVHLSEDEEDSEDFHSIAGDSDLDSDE
Chain of Bromodomain-containing protein 9 (Q9H8M2 whole entry, the tested form may be a part): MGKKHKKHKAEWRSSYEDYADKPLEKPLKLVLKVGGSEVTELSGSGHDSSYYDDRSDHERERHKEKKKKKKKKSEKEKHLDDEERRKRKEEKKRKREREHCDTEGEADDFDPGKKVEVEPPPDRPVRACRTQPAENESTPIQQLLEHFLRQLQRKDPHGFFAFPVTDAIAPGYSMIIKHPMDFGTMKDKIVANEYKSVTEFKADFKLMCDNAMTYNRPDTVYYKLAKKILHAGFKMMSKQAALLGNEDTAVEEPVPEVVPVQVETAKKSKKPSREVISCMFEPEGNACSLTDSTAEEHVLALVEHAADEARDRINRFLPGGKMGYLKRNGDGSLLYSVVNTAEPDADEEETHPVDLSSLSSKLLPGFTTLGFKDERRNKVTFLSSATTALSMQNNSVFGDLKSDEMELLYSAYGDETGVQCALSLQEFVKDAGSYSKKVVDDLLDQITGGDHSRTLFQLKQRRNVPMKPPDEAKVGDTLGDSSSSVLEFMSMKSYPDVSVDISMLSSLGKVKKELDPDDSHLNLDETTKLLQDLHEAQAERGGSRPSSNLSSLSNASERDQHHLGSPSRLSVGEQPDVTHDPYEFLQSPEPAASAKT

IC50 [1]: 63.1 µM
IC50 [2]: 15.8 µM
IC50 [3]: 20 µM
Selectivity ratio (Homo sapiens [5]): > 100
IC50 [6]: 0.316 µM
IC50 [7]: 31.6 µM
IC50 [8]: 3.98 µM
IC50 [9]: 25.1 µM
IC50 [10]: > 50.1 µM
IC50 [11]: 20 µM
IC50 [12]: 63.1 µM
IC50 [13]: 3.98 µM
IC50 [14]: > 50.1 µM
IC50 [15]: 10 µM
SMILES: CC1(C2CC2)NC(=O)N(CC(=O)Nc2ccc(Br)c(S(=O)(=O)N3CCCCC3)c2)C1=O (racemic)
Selectivity ratio (Homo sapiens [4]): > 10
